Results of several laboratories.
≈ marks a conversion by molar mass, not a printed value.

CCOC(=O)N[C@@H](C(=O)N1CCC[C@@H]1C(=O)Nc1cccc(C#CC#Cc2cccc(NC(=O)[C@H]3CCCN3C(=O)[C@H](NC(=O)OCC)C(C)C)c2)c1)C(C)C has an EC50 of > 10 µM (Hepatitis C virus; viral replication, inhibitor, luciferase; Huh-5-2, GETYPE1B; 72 h, replicon).
For C[C@]1(CO)[C@H]2CC[C@@H]3CN(Cc4ccco4)[C@@H](C4=CCOC4=O)C[C@H]3[C@]2(C)CC[C@H]1O, the inhibition was -7.7% (unidentified human coronavirus; cytopathic effect; MRC5; 25 µM, 72 h).
With CCCCCCC/C=C/C(=O)N1C(=O)/C(=C(/C)O)C(=O)C1CCCCN (stereo not shown) the MIC was > 200 µg/mL (Proteus mirabilis; microbial growth; ATCC25933).
For COC(=O)N[C@H](CC(C)C)C(=O)N1CCC[C@H]1C(=O)Nc1cccc(C#CC#Cc2cccc(NC(=O)[C@@H]3CCCN3C(=O)[C@@H](CC(C)C)NC(=O)OC)c2)c1, the EC50 was 0.0186 µM (Hepatitis C virus; viral replication, inhibitor, luciferase; GETYPE4A; replicon).
The MBC of CCOC(=O)c1c(N)csc1-c1cn(-c2ccccc2)nc1-c1ccc(C)cc1 is reported as 0.25 µg/mL (≈ 0.62 µM) (Acinetobacter baumannii; microbial killing, broth dilution).
COC(=O)N[C@H](C(=O)N1CCC[C@H]1C(=O)Nc1ccc(C#CC#Cc2ccc(NC(=O)[C@@H]3CCCN3C(=O)[C@@H](NC(=O)OC)C(C)C)cc2)cc1)C(C)C has an EC50 of 0.01 µM (Hepatitis C virus; viral replication, inhibitor, luciferase; Huh-5-2, GETYPE1B; 72 h, replicon).
The inhibition of CCCCN1C[C@H]2CC[C@@H]3[C@](C)(COC(C)=O)[C@H](OC(C)=O)CC[C@@]3(C)[C@@H]2C[C@@H]1C1=CCOC1=O is reported as 54.7% (unidentified human coronavirus; cytopathic effect; MRC5; 25 µM, 72 h).
For [N-]=[N+]=Nc1nc(N=[N+]=[N-])c2ncn([C@@H]3O[C@H](COC(=O)c4ccccc4)[C@@H](F)[C@@H]3F)c2n1, the EC50 was > 10 µM (Hepatitis C virus; viral replication, inhibitor; Huh-7; replicon).
CCCN1C[C@H]2CC[C@@H]3[C@](C)(COC(C)=O)[C@H](OC(C)=O)CC[C@@]3(C)[C@@H]2C[C@@H]1C1=CCOC1=O gave an inhibition of 45.8% (unidentified human coronavirus; cytopathic effect; MRC5; 25 µM, 72 h).
Cc1ccc(C(=O)CNc2nc(NS(=O)(=O)c3ccccc3)ncc2-c2nc3ccccc3s2)cc1 gave an IC50 of 90 µg/mL (≈ 175 µM) (Enterovirus B; plaque formation; BGM, B4).
CO[C@@H](C(N)=O)[C@H](NC(=O)c1ccc(NC(=O)c2ccc(C#N)cc2)cc1)C(=O)Nc1ccc(C(=O)Nc2ccc(C(=O)Nc3ccc(C(=O)O)cc3)c(O)c2OC(C)C)cc1 gave an MIC of 4 µg/mL (≈ 4.75 µM) (Proteus mirabilis; microbial growth; DSM4479).
The EC50 of CCOC(=O)N[C@@H](CC(C)C)C(=O)N1CCC[C@@H]1C(=O)Nc1ccc(C#CC#Cc2ccc(NC(=O)[C@H]3CCCN3C(=O)[C@H](CC(C)C)NC(=O)OCC)cc2)cc1 is reported as 5.63 µM (Hepatitis C virus; viral replication, inhibitor, luciferase; Huh-5-2, GETYPE1B; 72 h, replicon).
With COc1nc(Cl)nc2c1ncn2[C@@H]1O[C@H](CO)[C@@H](F)[C@@H]1F the EC50 was > 10 µM (Hepatitis C virus; viral replication, inhibitor; Huh-7; replicon).
C[C@]1(CO)[C@H]2CC[C@@H]3CN(Cc4ccccc4)[C@@H](C4=CCOC4=O)C[C@H]3[C@]2(C)CC[C@H]1O has an inhibition of 34.9% (unidentified human coronavirus; cytopathic effect; MRC5; 25 µM, 72 h).
The IC50 of CCOC(=O)c1cc(C#N)c(=O)n(NS(=O)(=O)c2ccc(C)cc2)c1N is reported as 90 µg/mL (≈ 239 µM) (Enterovirus B; plaque formation; BGM, B4).
For Cc1c(NN=C2SC(CC#N)=NC2=O)c(=O)n(-c2ccccc2)n1C, the inhibition zone was 15 mm (Acinetobacter baumannii; microbial growth, well diffusion; 100000 µg/mL).
